The record followed here is ChEMBL document CHEMBL1124429, “Heterocyclic analogues of benzamide antiarrhythmic agents” (J Med Chem, 1989).

Series [1] is filed under the species Canis familiaris. Nature of the series: Maximum percent change in conduction time (CT) at 100 uM concentration tested on Canine ventricular muscle fibre. The format is functional, Canis lupus familiaris, Muscle tissue. Put shortly:
(§1)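 Canine right ventricular papillary muscle strips were superfused at 36 ± 0.5 °C with saline gassed with 95% O2/5% CO2. Diastolic threshold was found with 2-ms stimuli at 4000 ms cycle length, then pacing at 4× threshold for 60 min equilibration. FRP was measured at 1000 ms cycle length by S1-S2 premature stimulus after every tenth S1. Conduction time came from a bipolar electrogram. Various compound concentrations were tested, one compound per strip, with vehicle controls. Percent change from control was taken at 10 µM, or the maximum change with its concentration; for N ≥ 3, mean with range.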

Series [2] is filed under the species Canis familiaris. Nature of the series: Maximum Percent change from control in the rate of rise of phase 0 of the action potential at 30 uM concentration on Canine Purkinje fibers. Also on record: species or system Canis lupus familiaris, Purkinje fiber. The settings on record: dog, in vitro. In a few lines:
(§2)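 Isolated canine Purkinje fibers were superfused with physiological saline gassed with 95% O2/5% CO2 (pH 7.35–7.40) at 36 ± 0.5 °C. Paced at 1.0 Hz with 2-ms pulses at twice diastolic threshold. After up to 1 h stabilization, compounds were tested over 10^-8 to 10^-3 M, 30 min per concentration, one compound per fiber, with vehicle controls. Intracellular microelectrodes (3 M KCl) recorded Vmax and APD95; maximum percent change from control is reported with its concentration.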

The species named for series [3] is Canis familiaris. Nature of the series: Percent change from control in conduction time (CT) at 10 uM concentration tested on Canine ventricular muscle fibre.; M is minimal(<10% change in CT). The conditions noted are these: Canis lupus familiaris, Muscle tissue. The format is functional. Put shortly: as §1
The species named for series [4] is Canis familiaris. Description: Percent change from control in the rate of rise of phase 0 of the action potential at 10 uM concentration on Canine Purkinje fibers. Also on record: species or system Canis lupus familiaris, Purkinje fiber. The settings on record: dog, in vitro.
Series [5] is filed under the species Canis familiaris. Description: Percent change in repolarization at 10 Purkinje fibers.; value ranges from 9-18. The format is functional, Canis lupus familiaris, Purkinje fiber. In a few lines:
(§3)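 Canine Purkinje fibers were held in oxygenated (95% O2–5% CO2) physiological saline, pH 7.35–7.40, at 36 ± 0.5 °C and paced at 1.0 Hz with 2-ms pulses at twice diastolic threshold. Intracellular microelectrodes (3 M KCl) recorded Vmax and APD95 simultaneously. After up to 1 h of stabilization, compounds were tested from 10^-8 to 10^-3 M with 30 min per concentration. One compound per fiber, with vehicle controls. For N ≥ 3, values are the mean with the range.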

For series [6], the species on record is Canis familiaris. Nature of the series: Maximum percent change in repolarization at 10 uM concentration on Canine Purkinje fibers. The format is functional, Canis lupus familiaris, Purkinje fiber. Put shortly:
as §2

Series [7] is filed under the species Canis familiaris. Nature of the series: Percent change from control in the functional refractory period (FRP) at 10 uM conc. on Canine ventricular muscle fibre. Also on record: species or system Canis lupus familiaris, Muscle tissue. Put shortly:
as §1

The species entered for series [8] is Canis familiaris. Description: Maximum percent change in repolarization at 100 uM concentration on Canine Purkinje fibers. The format is functional, Canis lupus familiaris, Purkinje fiber. In a few lines: as §2
For series [9], the species on record is Canis familiaris. Nature of the series: Maximum Percent change from control in the rate of rise of phase 0 of the action potential at 10 uM concentration on Canine Purkinje fibers. The format is functional, Canis lupus familiaris, Purkinje fiber. The settings on record: dog, in vitro. In a few lines: as §2
The species named for series [10] is Cavia porcellus. Nature of the series: Concentration of compound which gives a 20% decrease in contractile force was tested from individual experiments on papillary muscle of guinea pig, activity was expressed as EC-20. The format is functional. The conditions noted are these: Muscle tissue. In a few lines: (§4)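 Contractile force measured in an isolated cardiac muscle preparation. Value is the concentration giving a 20% decrease in force of contraction. NR marks that this decrease was not reached. Values come from individual experiments; for N ≥ 3, the mean is given with the range.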

The species entered for series [11] is Canis familiaris. Description: Maximum percent change in functional refractory period (FRP) at 100 uM on Canine ventricular muscle fibre. Also on record: species or system Canis lupus familiaris, Muscle tissue. In a few lines: as §1
The species entered for series [12] is Canis familiaris. Description: Maximum Percent change from control in the rate of rise of phase 0 of the action potential at 100 uM concentration on Canine Purkinje fibers. The settings on record: dog, in vitro. The format is […], Canis lupus familiaris, Purkinje fiber. Put shortly:
as §2

The species entered for series [13] is Canis familiaris. Description: Maximum percent change in conduction time (CT) at 10 uM concentration tested on Canine ventricular muscle fibre; value ranges from -12 - -5. The format is functional, Canis lupus familiaris, Muscle tissue. Put shortly: as §1
The species entered for series [14] is Canis familiaris. Nature of the series: Maximum percent change in repolarization at 30 uM concentration on Canine Purkinje fibers. The format is functional, Canis lupus familiaris, Purkinje fiber. Put shortly: as §2
For series [15], the species on record is Canis familiaris. Nature of the series: Percent change in repolarization at 10 Purkinje fibers; value ranges from -11- -25. The format is functional, Canis lupus familiaris, Purkinje fiber. Put shortly:
as §3

The species entered for series [16] is Canis familiaris. Description: Percent change from control in the rate of rise of phase 0 of the action potential at 10 uM concentration on Canine Purkinje fibers.; value ranges from -21- -37. The format is […], organism-based, Canis lupus familiaris, Purkinje fiber. The conditions noted are these: dog, in vitro.
Series [17] is filed under the species Canis familiaris. Nature of the series: Percent change from control in conduction time (CT) at 10 uM concentration tested on Canine ventricular muscle fibre.; value ranges from -12 - -5. The format is functional, Canis lupus familiaris, Muscle tissue. In a few lines:
as §1

Series [18] is filed under the species Canis familiaris. Description: Maximum percent change in functional refractory period(FRP) of compound (10 uM) was tested from individual experiment on Canine ventricular muscle fibre. Also on record: species or system Canis lupus familiaris, Muscle tissue. Put shortly: as §1
For series [19], the species on record is Cavia porcellus. Nature of the series: Concentration of compound which gives a 20% decrease in contractile force was tested on papillary muscle of guinea pig, activity was expressed as EC-20. The format is functional. The conditions noted are these: Muscle tissue. Put shortly:
as §4

Series [20] can be described thus: Maximum Percent change from control in the rate of rise of phase 0 of the action potential at 100 Purkinje fibers. The format is tissue-based, Purkinje fiber. Put shortly: as §2
For series [21], the species on record is Canis familiaris. Nature of the series: Percent change from control in the functional refractory period (FRP) at 10 uM conc. on Canine ventricular muscle fibre.; value ranges from -1-20. Also on record: species or system Canis lupus familiaris, Muscle tissue. In a few lines:
as §1

The species named for series [22] is Canis familiaris. Nature of the series: Maximum Percent change from control in the rate of rise of phase 0 of the action potential at 0.1 uM concentration on Canine Purkinje fibers. Also on record: species or system Canis lupus familiaris, Purkinje fiber. In a few lines:
as §2

For series [23], the species on record is Canis familiaris. Nature of the series: Percent change from control in the rate of rise of phase 0 of the action potential at 10 uM concentration on Canine Purkinje fibers.; value ranges from -17.0-2.0. Also on record: species or system Canis lupus familiaris, Purkinje fiber. The settings on record: dog, in vitro.
For series [24], the species on record is Cavia porcellus. Nature of the series: Concentration of compound ( ) which gives a 20% decrease in contractile force was tested on papillary muscle of guinea pig, activity was expressed as EC-20.; NR is not reached. The conditions noted are these: Muscle tissue. The format is functional. Put shortly: as §4
The species named for series [25] is Canis familiaris. Nature of the series: Maximum percent change in conduction time (CT) at 1 uM concentration tested on Canine ventricular muscle fibre. The format is functional, Canis lupus familiaris, Muscle tissue. In a few lines: as §1
The species named for series [26] is Canis familiaris. Description: Maximum percent change in functional refractory period (FRP) at 10 uM on Canine ventricular muscle fibre. Also on record: species or system Canis lupus familiaris, Muscle tissue. In a few lines:
as §1

Series [27] is filed under the species Canis familiaris. Nature of the series: Percent change in repolarization at 10 Purkinje fibers.; value ranges from -1-49. The format is functional, Canis lupus familiaris, Purkinje fiber. In a few lines: as §3
For series [28], the species on record is Canis familiaris. Description: Percent change from control in the functional refractory period (FRP) at 10 uM concentration on Canine ventricular muscle fibre. Also on record: species or system Canis lupus familiaris, Muscle tissue. In a few lines: as §1
Series [29] is filed under the species Canis familiaris. Description: Maximum percent change in conduction time (CT) at 0.1 uM concentration tested on Canine ventricular muscle fibre. The format is functional, Canis lupus familiaris, Muscle tissue. Put shortly: as §1
Series [30] is filed under the species Canis familiaris. Nature of the series: Percent change from control in the rate of rise of phase 0 of the action potential at 10 uM concentration on Canine Purkinje fibers; value ranges from 8.0-4.0. Also on record: species or system Canis lupus familiaris, Purkinje fiber. The settings on record: dog.
For series [31], the species on record is Canis familiaris. Description: Maximum percent change in functional refractory period (FRP) at 100 uM on Canine ventricular muscle fibre; value ranges from 7-26. Also on record: species or system Canis lupus familiaris, Muscle tissue. Put shortly:
as §1

The species entered for series [32] is Canis familiaris. Description: The maximum change from control in the rate of rise of phase 0 of the action potential at 10 uM concentration on Canine Purkinje fibers. Also on record: species or system Canis lupus familiaris, Purkinje fiber. The conditions noted are these: dog. In a few lines: as §3
For series [33], the species on record is Canis familiaris. Description: Percent change from control in conduction time (CT) at 10 uM concentration tested on Canine ventricular muscle fibre; value ranges from -12.0-2.0. The format is functional, Canis lupus familiaris, Muscle tissue. In a few lines:
as §1

For series [34], the species on record is Canis familiaris. Description: Percent change in repolarization at 10 Purkinje fibers. The format is functional, Canis lupus familiaris, Purkinje fiber. Put shortly: as §3
The species entered for series [35] is Canis familiaris. Description: Percent change from control in the functional refractory period (FRP) at 10 uM concentration on Canine ventricular muscle fibre; value ranges from 2-17. Also on record: species or system Canis lupus familiaris, Muscle tissue. In a few lines:
as §1

Series [36] is filed under the species Canis familiaris. Description: The maximum percent change from control in the rate of rise of phase 0 of the action potential at 100 uM concentration on Canine Purkinje fibers. Also on record: species or system Canis lupus familiaris, Purkinje fiber. The settings on record: dog, in vitro. Put shortly: as §3

Where “and” joins values, the source holds several entries; their conditions need not be identical. Equal values may be shown once.

Regarding `CCN(CC)CCNC(=O)c1cc2ccccc2[nH]1`, the CT in the series listed under Canis familiaris [1] was 15%; in the series listed under Canis familiaris [3], “Minimal”. For the same compound, the Vmax in the series filed under Canis familiaris [2] is reported as -6%; in the series listed under Canis familiaris [4], -2.3%; in the series filed under Canis familiaris [9], 5%; in the series listed under Canis familiaris [12], -35%. In addition, the APD95 was 14.3% in the series filed under Canis familiaris [5]; 16% and 18% in the series filed under Canis familiaris [6]; -24% in the series filed under Canis familiaris [8]. The values for the FRP in the series listed under Canis familiaris [7] and in the series filed under Canis familiaris [11] were 15% and 24%, respectively. Also, the EC20 (commonly the concentration needed for an effect of 20%) in the series filed under Cavia porcellus [10] amounted to 16 µM.
For `CCN(CC)CCCNC(=O)c1cc2cccc(OCc3ccccc3)c2[nH]1`, the CT in the series filed under Canis familiaris [13] and in the series listed under Canis familiaris [17] was -4% each time. Also, the Vmax is -56% in the series filed under Canis familiaris [2], -30.3% in the series filed under Canis familiaris [16], -33% in the series listed under Canis familiaris [9] and -79% in series [20]. Besides, the APD95 in the series listed under Canis familiaris [14] was -38%; in the series filed under Canis familiaris [15], -16.3%; in the series listed under Canis familiaris [6] it was -11%; in the series filed under Canis familiaris [8], 18%. The FRP is given as 20% in the series listed under Canis familiaris [18], 7% in the series listed under Canis familiaris [11] and 8% in the series filed under Canis familiaris [21]. In the series listed under Cavia porcellus [19], this compound returned a 20% effect concentration (EC20) of 8 µM.
Regarding `CCN(CC)CCNC(=O)c1[nH]c(C)c(C)c1C`, the Vmax in the series listed under Canis familiaris [22] is recorded as -3%; in the series filed under Canis familiaris [23], -6.3%; in the series listed under Canis familiaris [9], -17%; in the series filed under Canis familiaris [12], -42%. The 20% effect concentration (EC20) result in the series listed under Cavia porcellus [24] is recorded as “Not reached”. Moreover, the values for the APD95 in the series filed under Canis familiaris [14], in the series filed under Canis familiaris [8] and in the series listed under Canis familiaris [27] were 12%, -9% and 19.7%, respectively. The CT in the series filed under Canis familiaris [25] is listed as -5%; in the series listed under Canis familiaris [3], “Minimal”; in the series listed under Canis familiaris [29], 7%. Also, the FRP in the series listed under Canis familiaris [26] and in the series filed under Canis familiaris [28] was 24% throughout.
For `CCN(CC)CCNC(=O)c1ccc(N)cc1` [PROCAINAMIDE], the Vmax in the series listed under Canis familiaris [30] is given as -1.5%; in the series filed under Canis familiaris [32] it was 4%; in the series filed under Canis familiaris [36], -10%. Further, the CT in the series listed under Canis familiaris [1] was 4%; in the series filed under Canis familiaris [25] it was 5%; in the series filed under Canis familiaris [33], -3%. Moreover, the FRP in the series filed under Canis familiaris [31] is 14.3%; in the series filed under Canis familiaris [35], 8.7%. For the same compound, the APD95 in the series listed under Canis familiaris [6] is reported as 1%; in the series filed under Canis familiaris [34], -1%; in the series filed under Canis familiaris [8] it was 3%.
